Experimental findings from ChEMBL document CHEMBL1938274, “Discovery of potent and specific CXCR3 antagonists” (Bioorg Med Chem Lett, 2012) are described below.

Molecules are shown by their SMILES.

Data set [1] concerns the target T1, Cytochrome P450 3A4 (Homo sapiens, UniProt P08684). Put plainly: Time dependent inhibition of CYP3A4. The data set is classed as ADME.
For data set [2], the target named is T2, C-X-C chemokine receptor type 3 (Homo sapiens, UniProt P49682).
T2 sequence (P49682 whole entry): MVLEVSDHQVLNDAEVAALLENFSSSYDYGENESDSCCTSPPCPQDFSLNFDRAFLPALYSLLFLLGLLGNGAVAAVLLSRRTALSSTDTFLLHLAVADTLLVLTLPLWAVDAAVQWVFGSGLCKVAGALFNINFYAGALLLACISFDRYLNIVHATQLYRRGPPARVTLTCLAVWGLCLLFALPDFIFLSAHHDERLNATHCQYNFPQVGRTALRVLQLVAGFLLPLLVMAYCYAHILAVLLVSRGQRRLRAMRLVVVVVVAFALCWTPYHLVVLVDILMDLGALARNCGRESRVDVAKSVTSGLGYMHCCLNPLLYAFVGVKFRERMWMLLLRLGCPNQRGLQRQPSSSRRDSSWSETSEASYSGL
Put plainly: Displacement of [125I]-IP-10 from CXCR3 in presence of 100% human serum. (In a radioligand displacement assay an active substance lowers the binding of a labelled ligand.)

The target of data set [3] is T2, C-X-C chemokine receptor type 3. Put plainly: Displacement of [125I]-IP-10 from CXCR3.
The nature of data set [4]: Clearance in cynomolgus monkey at 0.5 mg/kg, iv. The data set is classed as ADME, organism-based, Macaca fascicularis. Set-up: dose 0.5 mg/kg, route intravenous. To be noted: in vivo. In outline:
(§1)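 Single intravenous dose in 10% N,N-dimethylacetamide, 10% ethanol, 30% propylene glycol, 50% water: 1 mg/kg mouse; 0.5 mg/kg rat, beagle dog, cynomolgus monkey. Plasma clearance also given as percent of hepatic blood flow.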

The test system of data set [5] is PBL. Put plainly: Toxicity in human PBL assessed as chromosomal aberrations at 7.81 to 1000 ug/mL. The class given is cell-based. In outline:
(§2)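 Cultured human peripheral blood lymphocytes exposed at 7.81–1000 μg/mL, with and without S9 metabolic activation; chromosomal aberrations scored.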

The nature of data set [6]: Apparent oral bioavailability in cynomolgus monkey at 2 mg/kg. The class given is ADME, organism-based, Macaca fascicularis. To be noted: in vivo, read-out: Fapp.
A short description of data set [7]: Clearance in Beagle dog at 0.5 mg/kg, iv. The class given is ADME, organism-based, Canis lupus familiaris. Set-up: dose 0.5 mg/kg, route intravenous. The conditions noted are these: in vivo. In outline: as §1
Data set [8] is described as follows: Apparent oral bioavailability in Beagle dog at 2 mg/kg. The conditions noted are these: in vivo, read-out: Fapp. The class given is ADME, organism-based, Canis lupus familiaris.
Data set [9] is described as follows: Clearance in mouse at 1 mg/kg, iv. The data set is classed as ADME, organism-based. Set-up: dose 1 mg/kg, route intravenous. To be noted: in vivo. A digest of the protocol:
as §1

Data set [10] is described as follows: Apparent oral bioavailability in mouse at 5 mg/kg. The class given is ADME, organism-based. To be noted: in vivo, read-out: Fapp.
In data set [11] the test system is PBL. Put plainly: Toxicity in human PBL assessed as chromosomal aberrations at 7.81 to 1000 ug/mL in the presence of S9. The class given is cell-based. A digest of the protocol:
as §2

The nature of data set [12]: Permeability of the compound at pH 5 to 7.4 by PAMPA. The data set is classed as ADME. To be noted: read-out: permeability. In outline:
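PAMPA permeability measured across pH 5 to 7.4.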
On the technique in general: PAMPA measures passive passage across an artificial lipid membrane.

In the next data set the target is Cytochrome P450 2D6 (Homo sapiens, UniProt P10635). Put plainly: Inhibition of CYP2D6. The class given is ADME.
Data set [13] concerns the target T1, Cytochrome P450 3A4. Put plainly: Inhibition of CYP3A4. The class given is ADME.

T1 sequence (P08684 whole entry): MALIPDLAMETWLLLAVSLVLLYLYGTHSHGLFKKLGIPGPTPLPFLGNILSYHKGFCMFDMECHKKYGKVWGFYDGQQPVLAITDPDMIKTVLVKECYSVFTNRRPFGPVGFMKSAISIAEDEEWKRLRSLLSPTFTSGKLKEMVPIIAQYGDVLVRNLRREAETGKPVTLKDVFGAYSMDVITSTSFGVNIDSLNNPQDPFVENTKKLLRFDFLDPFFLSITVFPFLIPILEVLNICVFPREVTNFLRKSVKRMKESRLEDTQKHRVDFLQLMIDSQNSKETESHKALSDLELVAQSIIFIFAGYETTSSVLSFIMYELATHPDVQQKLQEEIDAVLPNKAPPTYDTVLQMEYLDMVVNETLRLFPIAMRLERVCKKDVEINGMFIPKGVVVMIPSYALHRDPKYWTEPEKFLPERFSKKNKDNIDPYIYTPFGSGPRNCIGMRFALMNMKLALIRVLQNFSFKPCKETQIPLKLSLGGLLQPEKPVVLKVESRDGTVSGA
Cytochrome P450 2D6, sequence (P10635 whole entry): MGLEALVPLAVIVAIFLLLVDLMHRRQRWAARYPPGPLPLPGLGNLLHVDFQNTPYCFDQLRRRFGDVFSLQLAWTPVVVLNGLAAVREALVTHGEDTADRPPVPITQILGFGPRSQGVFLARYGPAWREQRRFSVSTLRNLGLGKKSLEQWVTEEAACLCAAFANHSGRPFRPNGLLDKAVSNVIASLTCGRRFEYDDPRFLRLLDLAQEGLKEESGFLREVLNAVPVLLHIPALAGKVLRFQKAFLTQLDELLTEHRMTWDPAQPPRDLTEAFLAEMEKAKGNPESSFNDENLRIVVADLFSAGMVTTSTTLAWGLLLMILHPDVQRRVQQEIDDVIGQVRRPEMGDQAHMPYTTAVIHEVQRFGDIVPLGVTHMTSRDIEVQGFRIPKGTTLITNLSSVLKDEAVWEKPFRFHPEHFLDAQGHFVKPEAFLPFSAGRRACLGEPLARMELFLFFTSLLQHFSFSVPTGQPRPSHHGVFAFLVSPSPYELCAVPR

On to `CCOc1ccc(-n2c([C@@H](C)N(CCS(=O)(=O)CC)C(=O)Cc3ccc(F)c(C(F)(F)F)c3)nc3ncccc3c2=O)cc1`, for which the TDI result on Cytochrome P450 3A4 [1] is “Not Active”.

Broadly, the IC50 is the midpoint of a concentration-inhibition curve. For the molecule `CCOc1ccc(-n2c([C@@H](C)N(Cc3ccc[n+]([O-])c3)C(=O)Cc3ccc(OC(F)(F)F)cc3)nc3ncccc3c2=O)cc1`, the IC50 in [2] is 0.014 µM; in data set [3], 0.007 µM.

Broadly, the clearance is the rate of elimination divided by the concentration. Regarding `C[C@H](c1nc2ncccc2c(=O)n1-c1ccc(C#N)cc1)N(CC1CCS(=O)(=O)CC1)C(=O)Cc1ccc(F)c(C(F)(F)F)c1`, the clearance in [4] was 21.7 mL/min/kg; in [7], 8.33 mL/min/kg; in data set [9], 8.17 mL/min/kg. The IC50 in [2] was 0.012 µM; in [3], 0.008 µM. The Activity entry in the data set with PBL [5] and with PBL [11] was “Non-toxic” throughout. The bioavailability in data set [6] came to 1%; in data set [8], 1.6%; in data set [10], 17%.

In the case of `C[C@H](c1nc2ncccc2c(=O)n1-c1ccc(C#N)cc1)N(CCS(C)(=O)=O)C(=O)Cc1ccc(F)c(C(F)(F)F)c1`, the IC50 in data set [2] is 0.029 µM; in data set [3], 0.013 µM. For the same molecule, the Activity result in the data set on PBL [5] and in the data set with PBL [11] was “Toxic” in each case.

For `C[C@H](c1nc2ncccc2c(=O)n1-c1ccc(C#N)cc1)N(CC1CCS(=O)(=O)CC1)C(=O)Cc1ccc(C(F)(F)F)c(F)c1`, the half-inhibitory concentration (IC50) in data set [2] was 0.015 µM; in data set [3], 0.007 µM. Also, the Activity result in the data set with PBL [5] and with PBL [11] was “Toxic” each time.

As to `C[C@H](c1nc2ccccn2c(=O)c1-c1ccc(C#N)cc1)N(CC1CCS(=O)(=O)CC1)C(=O)Cc1ccc(OC(F)(F)F)cc1`, the IC50 in data set [2] worked out at 0.022 µM; in data set [3], 0.006 µM. In addition, the Activity entry in the data set with PBL [5] and in the data set on PBL [11] was “Toxic” throughout.

With `CCS(=O)(=O)CCN(C(=O)Cc1ccc(C(F)(F)F)c(F)c1)[C@H](C)c1nc2ncccc2c(=O)n1-c1ccc(F)cc1`, the IC50 in data set [2] amounted to 0.058 µM; in data set [3], 0.047 µM. In addition, the Activity entry in the data set with PBL [5] and in the data set with PBL [11] was “Non-toxic” each time. For the same molecule, in [12], the Papp was found to be 0.8 ×10⁻⁶ cm/s.

Turning to `CCS(=O)(=O)CCN(C(=O)Cc1ccc(F)c(C(F)(F)F)c1)[C@H](C)c1nc2ncccc2c(=O)n1-c1ccc(Cl)cc1`, the IC50 worked out at 0.022 µM in [2] and 0.006 µM in data set [3]. Also, the Activity entry with PBL [5] and with PBL [11] was “Non-toxic” throughout.

As to `CCS(=O)(=O)CCN(C(=O)Cc1ccc(C(F)(F)F)c(F)c1)[C@H](C)c1nc2ncccc2c(=O)n1-c1ccc(Cl)cc1`, the figures for the IC50 in data set [2] and in data set [3] were 0.021 µM and 0.007 µM, respectively. The Activity result in the data set on PBL [5] and in the data set with PBL [11] was “Non-toxic” in each case.

In the case of `C[C@H](c1nc2ncccc2c(=O)n1-c1ccc(Cl)cc1)N(CC1CCS(=O)(=O)CC1)C(=O)Cc1ccc(C(F)(F)F)c(F)c1`, the results for the IC50 (on Cytochrome P450 2D6; in [2]; against Cytochrome P450 3A4 [13]) were over 10 µM, 0.013 µM and over 10 µM, respectively. Besides, the Activity result in the data set on PBL [5] and in the data set with PBL [11] was “Non-toxic” in each case.

For the molecule `CCS(=O)(=O)CCN(C(=O)Cc1ccc(F)c(C(F)(F)F)c1)[C@H](C)c1nc2ncccc2c(=O)n1-c1ccc(F)cc1`, the IC50 in data set [2] was 0.05 µM; in data set [3], 0.042 µM. Also, the Activity result in the data set with PBL [5] and with PBL [11] was “Non-toxic” in each case.
